Screens deposited in PubChem BioAssay by several laboratories.
D1 mod – allosteric modulators of human D1 dopamine receptor | AID 641 | B-score at 10 µM | HEK293 D1, CRE-luciferase, dopamine EC30 potentiation; actives deviate in either direction | actives 5.9% (n = 58,000);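 active = luminescence count or its row- and column-corrected plate score outside the 99.7% band of the plate's sample wells, on either side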
DAT uptake mod – changed human dopamine transporter uptake under cocaine IC80; Q01959; LLC-PK1 hDAT cells, [14C]-dopamine uptake with cocaine IC80; actives deviate in either direction; B-score at 10 µM; actives 1.3% (n = 110,000); AID 449768;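 active = Z score or B-score, a plate-position-corrected score, falls beyond the plate's 99.7% confidence bounds, in either direction; inactive = both scores lie inside the 99.7% bounds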;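 also: scored against the spread of the other compound wells on the same plate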
Target sequence (Q01959 whole entry, looked up): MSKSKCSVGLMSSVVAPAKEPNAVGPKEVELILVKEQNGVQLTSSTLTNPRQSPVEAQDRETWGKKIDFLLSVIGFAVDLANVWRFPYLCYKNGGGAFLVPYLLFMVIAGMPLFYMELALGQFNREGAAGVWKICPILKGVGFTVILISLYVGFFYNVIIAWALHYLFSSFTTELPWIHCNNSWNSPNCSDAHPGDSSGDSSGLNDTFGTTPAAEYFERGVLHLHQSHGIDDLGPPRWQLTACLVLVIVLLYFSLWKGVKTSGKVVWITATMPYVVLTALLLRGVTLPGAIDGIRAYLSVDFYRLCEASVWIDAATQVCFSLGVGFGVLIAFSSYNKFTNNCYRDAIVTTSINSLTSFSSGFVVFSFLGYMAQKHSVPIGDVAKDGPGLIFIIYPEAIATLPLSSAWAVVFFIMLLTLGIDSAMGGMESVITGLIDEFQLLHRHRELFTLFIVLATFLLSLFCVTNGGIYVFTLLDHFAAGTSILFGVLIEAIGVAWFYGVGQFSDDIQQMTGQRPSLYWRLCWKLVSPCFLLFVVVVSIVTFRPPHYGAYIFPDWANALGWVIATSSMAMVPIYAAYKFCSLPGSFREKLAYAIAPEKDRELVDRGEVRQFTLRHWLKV
Candida biofilm – kills Candida albicans biofilms; AID 834; actives 0.14% (n = 85,000); C. albicans biofilm + clotrimazole, Alamar Blue; inhibition, % at 6 µM;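 active = inhibition above 20%; inactive = inhibition below 20%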;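 also: preformed 24 hr biofilms exposed to compound for 48 hr; 0% = biofilm without compound and 100% = blank killed by clotrimazole plus chlorhexidine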
AP ELISA ortho – orthogonal test for alternative complement pathway inhibitors; Human serum alternative complement pathway, LPS-coated ELISA, C3 deposition; tested in compound mixtures; inhibition, % at 5 µM; actives 0.08% (n = 62,000);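 active = inhibition above 30% in each of the two pooled mixtures holding the compound, so the lower value exceeds 30%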;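 also: 0% = serum in Mg-EGTA without compound and 100% = EDTA serum blank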
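Medium: diluted human serum in Mg2+-EGTA GVB++. Assay system: human serum complement alternative pathway, C3 deposition onto LPS. Also added: Plate-bound LPS. Technique: Anti-C3 ELISA, OD 450 nm. Measure: percent inhibition. Incubation: 1 h at 37 °C. Dosing: 5 µM each compound, pools of ten, 50 µM per pool.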
MMP-13 inhibitor – MMP13 (human) collagenase inhibition. P45452. inhibition, % at 4 µM. MMP-13 fTHP FRET cleavage, Mca fluorescence. actives 0.07% (n = 65,000);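 active = inhibition above the mean of compound-free control plate wells plus 3 SD, cut at about 14% in these data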;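 also: 0% = DMSO wells and 100% = wells with reference MMP-13 inhibitor after basal subtraction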
D1 PAM confirm – confirmation of human D1 dopamine receptor allosteric modulators; HEK293 D1 CRE-luciferase, dopamine EC30 potentiation; hits give high values; luminescence at 10 µM; shares compounds with D1 mod; actives 88% (n = 2,200); AID 642;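 active = luminescence in either of two replicates above the same-plate mean plus 3 SD of the low-dose dopamine control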
D1 no dopamine – D1 (human) signaling in absence of dopamine. luminescence at 10 µM. HEK293 D1 CRE-luciferase, luminescence, no dopamine; hits give high values. AID 646. actives 0.8% (n = 1,900). shares compounds with D1 mod; in the data active = luminescence above about 3900
Isoprot counter – alters isoproterenol CRE-luciferase response in HEK293 cells; luminescence at 10 µM; actives 63% (n = 2,200); HEK293 D1 CRE-luciferase, isoproterenol EC30 counter-screen; hits give high values; AID 647; shares compounds with D1 mod;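 active = luminescence in either replicate above plate mean of wells with a partly effective reference agonist dose plus 3 SD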;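 also: isoproterenol raises cAMP through native beta-adrenoceptor Gs so signal bypasses D1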
Numbers without * were called inactive; i = inactive; nt = no result shown. The sample as a whole holds a higher share of hits than the screen did.

SMILES	D1 mod	DAT uptake mod	Candida biofilm	AP ELISA ortho	MMP-13 inhibitor	D1 PAM confirm	D1 no dopamine	Isoprot counter
c1ccc(CNc2nc3ccccc3n3cnnc23)nc1	9.2*	-1.2	8	16	-2	13992*	nt	3376*
CCOc1ccc(Nc2oc(-c3cccs3)nc2C#N)cc1	5.8*	0.18	10	7	-40	11044*	1540	3136*
CCOc1ccc(C2CC(c3cccc(C)c3)n3nc(N)nc3N2)cc1 (stereo unspecified)	5*	0.72	3	1	5	10456*	nt	2684*
Cc1cccc(Cn2cnc3c(nnn3Cc3ccc(Cl)cc3)c2=O)c1	-1.3	-0.2	4	11	4	nt	nt	nt
CCn1nc(C(=O)NC2=NCCS2)c2ccccc2c1=O	2.9*	0.07	9	23	0	9356*	1640	2924
CNc1nc(SCc2ccccc2)nc(N2CCOCC2)n1	11*	0.18	8	15	3	24896*	1672	7984*
COc1cccc(C(=O)N(CN2CCCC2=O)c2cccc(Cl)c2)c1	nt	1.8	nt	9	-2	nt	nt	nt
O=c1c2ccccc2nc(SCc2cn3ccsc3n2)n1-c1ccccc1F	5.7*	0.00018	7	6	5	14876*	1836	6172*
O=C(c1ccc(Cl)cc1)N1CCC(O)(CSc2ccc(Cl)cc2Cl)CC1	nt	0.87	nt	nt	nt	nt	nt	nt
COc1ccccc1-c1cc(C(=O)NC(C)c2ccccc2)no1 (stereo unspecified)	-1.8	0.071	8	13	-1	nt	nt	nt
N#Cc1nc(-c2cccs2)oc1NCc1ccco1	9.2*	0.22	3	-13	-397	14284*	nt	4016*
O=C(C1=C[C@H](c2csc3ccccc23)C[C@H](OCc2ccc(CO)cc2)O1)N1CCCCCCC1	nt	0.64	nt	nt	nt	nt	nt	nt
Cc1ccc(S(=O)(=O)NCC(=O)N(CC(=O)NC2CCCCC2)CC2CCCO2)cc1 (stereo unspecified)	nt	-0.048	6	nt	nt	nt	nt	nt
COC(=O)C(C)Sc1nc2c(c(=O)[nH]c(=O)n2C)n1CCCc1ccccc1 (stereo unspecified)	4.7*	-0.53	4	-1	0	8864*	1724	3828*
CCCCn1c(=NC(=O)c2cccnc2)c(C(=O)OCC)cc2c(=O)n3ccccc3nc21	7*	0.7	2	18	-75	11452*	1452	2068
O=C(c1cc(-c2cccs2)on1)N1CCOCC1	-0.68	-0.49	nt	9	-1	nt	nt	nt
O=C(CNS(=O)(=O)c1ccccc1)Nc1ccc(C(F)(F)F)cc1	nt	-0.51	3	nt	nt	nt	nt	nt
Cc1cccc(C2CC(c3ccc(F)cc3)Nc3nc(N)nn32)c1 (stereo unspecified)	4.7*	0.04	-2	16	-1	11784*	1444	3108
C=CCOc1ccc(CNc2nccs2)cc1OC	nt	0.19	2	nt	nt	nt	nt	nt
COc1cc(-c2nn3c(Cc4ccccc4)nnc3s2)cc(OC)c1OC	4*	0.56	12	7	-8	9884*	1660	6328*
Cc1ccc(Cn2c(SCC(=O)Nc3cc(C)on3)nc3ccccc3c2=O)cc1	0.87	-0.28	5	-15	2	nt	nt	nt
Cc1cccc(Cn2c(=O)n(Cc3ccco3)c(=O)c3ccccc32)c1	12*	0.79	2	-4	1	22552*	1708	4036*
FC(F)(F)c1nnc2sc(-c3cccs3)nn12	22*	0.47	7	8	-14	10532*	1524	3440*
COC(=O)c1sc2ccccc2c1NC(=O)c1cccs1	19*	-0.65	1	-16	5	20828*	1756	5680*
COc1cc2c(C(=O)N3CCN(c4ccccc4C)CC3)c(C)oc2cc1Br	nt	1.3	nt	nt	nt	nt	nt	nt
SMILES	D1 mod	DAT uptake mod	Candida biofilm	AP ELISA ortho	MMP-13 inhibitor	D1 PAM confirm	D1 no dopamine	Isoprot counter
N#CCSc1nc2cc(C(=O)N3CCC(C(N)=O)CC3)ccc2c2nc3ccccc3n12	10*	0.29	2	16	-2	12528*	1880	10076*
CNC(=O)COC(=O)c1cc2c(C)nn(-c3ccc(F)cc3)c2s1	nt	0.42	6	nt	nt	nt	nt	nt
COc1ccc(-c2nn3c(-c4ccco4)nnc3s2)cc1OC	16*	0.11	nt	-7	-7	18008*	nt	5592*
COC(=O)C(Cc1ccccc1)NS(=O)(=O)c1ccc(F)cc1Br (stereo unspecified)	nt	0.75	nt	nt	nt	nt	nt	nt
O=C(CCCCn1c(=O)c2ccccc2n(CC(=O)NC2CCCC2)c1=O)NC1CCCC1	4.4*	0.97	nt	12	-4	4732	1368	2752
NC(=O)c1cnn2c(C(F)(F)F)cc(-c3ccccc3)nc12	7.9*	-0.76	-6	4	-4	17628*	1408	4488*
COC(=O)c1sc2ccccc2c1N	2.8	-0.13	-2	10	-184	nt	nt	nt
Nc1ccc(SC(F)(F)F)cc1C(=O)c1ccccc1	14*	nt	-3	12	-5	13336*	1612	5068*
COc1cc2c(cc1OC)/C(=C/C(=O)N1CCOCC1)NC(C)(C)C2	10*	0.16	-4	24	-34	18680*	1652	4848*
C=CCn1c(SCC(=O)N2CCOCC2)nc2sc3c(c2c1=O)CCCC3	3.4*	3.1*	-3	2	-1	7424*	1576	4804*
Brc1ccccc1C1=Nn2c(nnc2-c2ccccc2)SC1	12*	0.18	-3	1	3	13500*	1464	5228*
Cc1ccc(CNC(=O)C2CC(c3ccccc3F)=NO2)cc1 (stereo unspecified)	nt	-0.53	nt	nt	nt	nt	nt	nt
C=CCOCC(O)CS(=O)(=O)Cc1ccc(Cl)cc1 (stereo unspecified)	nt	-0.83	-1	nt	nt	nt	nt	nt
O=C1c2cccc3c2[C@H](CCC3)CN1[C@@H]1CN2CCC1CC2	nt	0.0012	nt	nt	nt	nt	nt	nt
Cc1ccc(S(=O)(=O)Nc2cccc(C(=O)Nc3cc(C)ccn3)c2)cc1	nt	-0.39	nt	nt	nt	nt	nt	nt
CCCCn1c(=NC(=O)c2ccco2)c(C(=O)OCC)cc2c(=O)n3ccccc3nc21	5.6*	0.85	7	8	i	9240*	1496	2948
Cc1ccc(N2CC(c3nc4ccccc4[nH]3)CC2=O)c(C)c1 (stereo unspecified)	11*	0.16	9	11	5	6760	1648	2384
NC(=O)CC(NC(=O)Cc1ccc(Br)cc1)c1ccc(N2CCN(c3ccc(F)cc3)CC2)c([N+](=O)[O-])c1 (stereo unspecified)	nt	-0.74	nt	nt	nt	nt	nt	nt
CO/N=C(/CS(=O)(=O)Cc1ccccc1Cl)c1ccc(Cl)cc1Cl	nt	-0.3	nt	nt	nt	nt	nt	nt
